Data reported in paper PMC2669315 (Bioorganic & medicinal chemistry, 2008).
Each block holds one molecule with its values, some of them ahead of it.

What was measured:
[1] = test system: Hsp90 client proteins Her2, Raf-1, and Akt; test: Western blot analysis of Hsp90 client protein degradation in MCF-7 cells; type: cell-based, human; conditions: for IC50: Homo sapiens, MCF7, 24 h, read-out: Hsp90 client protein degradation IC50s; for degradation of Hsp90 client proteins (Her2, Raf-1, Akt) / effect on actin (non Hsp90-dependent protein): MCF-7 cells, 24 h, western blot
In short: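 MCF-7 cells were seeded at 1×10^6 per dish and left to attach overnight. Test compound was added at varying concentrations and incubated 24 h at 37 °C, 5% CO2. Cells were then harvested and client protein levels analysed by western blot using a previously reported method.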

Hsp90 [2] = type: biochemical, rabbit
MCF-7 cells = test: Anti-proliferation assay; type: cell-based, human
In short: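 MCF-7 cells were grown in 1:1 DMEM:Ham's F-12 with non-essential amino acids, 2 mM L-glutamine, penicillin/streptomycin and 10% FBS, at 37 °C and 5% CO2. They were seeded at 2000/well and left to attach overnight. Test compound was added at varying concentrations in DMSO (1% final) for 72 hr. Viable cells were measured by MTS/PMS and normalised to 1% DMSO wells as 100% proliferation.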

Her2 = Her2 ELISA in SKBr3 cells; type: cell-based, human; conditions: for fold decrease in Her2 degradative activity for meta substituents: meta chloro or methoxy substituent on the benzamide
In short: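 SKBr3 cells were grown as for the proliferation assay, seeded at 3000/well, attached overnight, then given test compound at varying concentrations for 24 hr. Cells were washed with ice-cold PBS/1% Tween and fixed in -20 °C methanol (10 min, 4 °C), then blocked 1 hr in 5% BSA/PBST at rt. Rabbit anti-Her2 (1:500) went on overnight at 4 °C, then HRP anti-rabbit IgG (1:1000) for 2 hr at rt. Read-out was chemiluminescence on a luminometer.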

Hsp90 [3] = conditions: assay validation; cited from earlier work

IC50 [1]: 10 to 20 µM
Compound: CC(=O)NC1=C(c2ccc(Cl)cc2)C(=O)c2ccccc2C1=O [Compound 3g]
degradation of Hsp90 client proteins (Her2, Raf-1, Akt) [1]: induced the degradation of these client proteins in a concentration-dependent manner
effect on actin (non Hsp90-dependent protein) [1]: no similar effects on actin

inhibition of luciferase refolding (in words) (Hsp90 [2]): unable to inhibit luciferase refolding
Compound: COc1ccc(C2=C(NC(=O)c3ccc(OC)c(-c4cccc(OC)c4)c3)C(=O)c3ccccc3C2=O)cc1 [Compound 11, 3’,6-dimethoxy-N-(3-(4-methoxyphenyl)-1,4-dioxo-1,4-dihydronaphthalen-2-yl)biphenyl-3-carboxamide]

IC50 [1]: 10 to 20 µM
inhibition of luciferase refolding (in words) (Hsp90 [2]): low micromolar activity
IC50 (MCF-7 cells; Homo sapiens, MCF7, read-out: anti-proliferative activity IC50): 1.7 to 3 µM
Compound: COc1cccc(-c2cc(C(=O)NC3=C(Cl)C(=O)c4ccccc4C3=O)ccc2OC)c1 [Compound 12]
degradation of Hsp90 client proteins (Her2, Raf-1, Akt) [1]: induced the degradation of these client proteins in a concentration-dependent manner
effect on actin (non Hsp90-dependent protein) [1]: no similar effects on actin

IC50 [1]: 5 to 10 µM
Compound: COc1ccc(C2=C(NC(=O)c3ccccc3Cl)C(=O)c3ccccc3C2=O)cc1 [Compound 13a]
degradation of Hsp90 client proteins (Her2, Raf-1, Akt) [1]: induced the degradation of these client proteins in a concentration-dependent manner
effect on actin (non Hsp90-dependent protein) [1]: no similar effects on actin

Compound: COc1ccc(C2=C(NC(=O)c3cccc(Cl)c3)C(=O)c3ccccc3C2=O)cc1 [Compound 13b]
fold decrease in Her2 degradative activity for meta substituents (Her2): 6 fold

Compound: COc1ccc(C2=C(NC(=O)c3cccc(OC)c3)C(=O)c3ccccc3C2=O)cc1 [Compound 13e]
fold decrease in Her2 degradative activity for meta substituents (Her2): 15 fold

Compound: COc1ccc(C2=C(NC(=O)c3cccc4ccccc34)C(=O)c3ccccc3C2=O)cc1 [Compound 13g]
fold decrease in Her2 activity compared to the corresponding benzamide (4d) (Her2; vs 4d): 3 fold

Compound: COc1ccc(C2=C(NC(=O)c3ccc4ccccc4c3)C(=O)c3ccccc3C2=O)cc1 [Compound 13h]
Her2 degradative activity (in words) (Her2): complete loss of Her2 degradative activity

inhibition of luciferase refolding (in words) (Hsp90 [2]): low micromolar activity
Compound: COc1ccc(C2=C(NC(=O)C3CCCCC3)C(=O)c3ccccc3C2=O)cc1 [Compound 13i]

Compound: CC(=O)C1=C(c2ccccc2)C(=O)c2ccccc2C1=O [HTS1]
fold greater anti-proliferative activity against MCF-7 cells compared to SKBr3 cells (MCF-7 cells; MCF-7 vs SKBr3): 4 fold

Compound: CO[C@@H]1[C@@H](OC(N)=O)[C@@H](O)[C@H](Oc2ccc3c(O)c(NC(=O)c4ccc(O)c(CC=C(C)C)c4)c(=O)oc3c2C)OC1(C)C [novobiocin]
reduction of luciferase renaturation by known Hsp90 inhibitors (Hsp90 [3]): significantly reduce the renaturation of luciferase
